# Results: ChEMBL document CHEMBL5724801, “EUbOPEN Chemogenomics Library - Multiplex” (2024)
# Several values for one entry are separate records, joined by “and”; a condition that tells them apart may be missing. Equal values may be shown once.
# Tested on: Fibroblast
# Assay: Multiplex assay against human fibroblast
# Format: toxicity, cell-based
# Outline: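 With compound added, live cells were imaged on a CQ1 microscope at 37°C and 5% CO2; staining with Hoechst33342, BioTracker Green Microtubule Cytoskeleton Dye, MitoTracker Red and Annexin V Alexa Fluor 680 had been done at seeding. The CellPathfinder machine-learning gating scheme split cells into Hoechst high-intensity objects or normal cells, normal cells into healthy, pyknosed or fragmented nuclei, and pyknosed cells into mitotic or apoptotic. The tubulin, mitochondrial-mass and membrane-permeability phenotypes are per cents of healthy-nucleus cells.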
# [1] = 12 h, 1 µM, compound concentration 1 uM
# [2] = 12 h, 10 µM, compound concentration 10 uM
# [3] = 24 h, 1 µM, compound concentration 1 uM
# [4] = 24 h, 10 µM, compound concentration 10 uM
# [5] = 48 h, 1 µM, compound concentration 1 uM
# [6] = 48 h, 10 µM, compound concentration 10 uM
smiles,measurement,setting,value
COCCCN1CCC(NC(=O)c2cc(Cl)c(N)c3c2OCC3)CC1 [PRUCALOPRIDE],Population Apoptotic (%),[1],33% and 48%
same,Population Fragmented Nuclei (%),[1],20% and 31%
same,Population Healthy Nuclei (%),[1],62% and 48%
same,Population Hoechst High Intensity Objects (%),[1],3% and 4%
same,Population Membrane Permeable-Phenotype (%),[1],0% and 5%
same,Population Mitochondria Different-Phenotype (%),[1],3% and 8%
same,Population Mitotic Cells (%),[1],66% and 52%
same,Population Normal (%),[1],96% and 95%
same,Population Pyknosed Nuclei (%),[1],16% and 20%
same,Population Tubulin-Different-Phenotype (%),[1],30% and 51%
same,Total Cell Count,[1],132 and 130
same,Population Apoptotic (%),[2],30% and 35%
same,Population Fragmented Nuclei (%),[2],12% and 28%
same,Population Healthy Nuclei (%),[2],66% and 46%
same,Population Hoechst High Intensity Objects (%),[2],0% and 11%
same,Population Membrane Permeable-Phenotype (%),[2],1% and 7%
same,Population Mitochondria Different-Phenotype (%),[2],7% and 3%
same,Population Mitotic Cells (%),[2],70% and 64%
same,Population Normal (%),[2],99% and 88%
same,Population Pyknosed Nuclei (%),[2],20% and 25%
same,Population Tubulin-Different-Phenotype (%),[2],31% and 55%
same,Total Cell Count,[2],144 and 153
same,Population Apoptotic (%),[3],48% and 72%
same,Population Fragmented Nuclei (%),[3],20% and 36%
same,Population Healthy Nuclei (%),[3],57% and 49%
same,Population Hoechst High Intensity Objects (%),[3],2% and 7%
same,Population Membrane Permeable-Phenotype (%),[3],0% and 7%
same,Population Mitochondria Different-Phenotype (%),[3],3% and 4%
same,Population Mitotic Cells (%),[3],51% and 27%
same,Population Normal (%),[3],97% and 92%
same,Population Pyknosed Nuclei (%),[3],21% and 14%
same,Population Tubulin-Different-Phenotype (%),[3],25% and 50%
same,Total Cell Count,[3],136 and 138
same,Population Apoptotic (%),[4],63% and 30%
same,Population Fragmented Nuclei (%),[4],10% and 24%
same,Population Healthy Nuclei (%),[4],74% and 57%
same,Population Hoechst High Intensity Objects (%),[4],6% and 5%
same,Population Membrane Permeable-Phenotype (%),[4],1% and 11%
same,Population Mitochondria Different-Phenotype (%),[4],6% and 3%
same,Population Mitotic Cells (%),[4],36% and 69%
same,Population Normal (%),[4],93% and 94%
same,Population Pyknosed Nuclei (%),[4],15% and 18%
same,Population Tubulin-Different-Phenotype (%),[4],30% and 56%
same,Total Cell Count,[4],128 and 148
same,Population Apoptotic (%),[5],50%
same,Population Fragmented Nuclei (%),[5],25% and 36%
same,Population Healthy Nuclei (%),[5],60% and 49%
same,Population Hoechst High Intensity Objects (%),[5],4% and 2%
same,Population Membrane Permeable-Phenotype (%),[5],2% and 3%
same,Population Mitochondria Different-Phenotype (%),[5],3% and 6%
same,Population Mitotic Cells (%),[5],50%
same,Population Normal (%),[5],95% and 97%
same,Population Pyknosed Nuclei (%),[5],14% and 13%
same,Population Tubulin-Different-Phenotype (%),[5],38% and 53%
same,Total Cell Count,[5],146 and 132
same,Population Apoptotic (%),[6],64% and 62%
same,Population Fragmented Nuclei (%),[6],22% and 34%
same,Population Healthy Nuclei (%),[6],66% and 48%
same,Population Hoechst High Intensity Objects (%),[6],2% and 6%
same,Population Membrane Permeable-Phenotype (%),[6],1% and 7%
same,Population Mitochondria Different-Phenotype (%),[6],6% and 7%
same,Population Mitotic Cells (%),[6],35% and 37%
same,Population Normal (%),[6],97% and 93%
same,Population Pyknosed Nuclei (%),[6],10% and 17%
same,Population Tubulin-Different-Phenotype (%),[6],38% and 57%
same,Total Cell Count,[6],136 and 146
c1ccc2nc(N3CCNCC3)ccc2c1 [QUIPAZINE],Population Apoptotic (%),[1],13.95% and 10%
same,Population Fragmented Nuclei (%),[1],15.05% and 6.28%
same,Population Healthy Nuclei (%),[1],64.08% and 79.23%
same,Population Hoechst High Intensity Objects (%),[1],0%
same,Population Membrane Permeable-Phenotype (%),[1],2.27% and 0.61%
same,Population Mitochondria Different-Phenotype (%),[1],9.09% and 6.71%
same,Population Mitotic Cells (%),[1],86.05% and 90%
same,Population Normal (%),[1],100%
same,Population Pyknosed Nuclei (%),[1],20.87% and 14.49%
same,Population Tubulin-Different-Phenotype (%),[1],9.09% and 19.51%
same,Total Cell Count,[1],206 and 207
same,Population Fragmented Nuclei (%),[2],10.34% and 8.29%
same,Population Healthy Nuclei (%),[2],70.94% and 74.63%
same,Population Hoechst High Intensity Objects (%),[2],0%
same,Population Membrane Permeable-Phenotype (%),[2],3.47% and 5.23%
same,Population Mitotic Cells (%),[2],94.74% and 74.29%
same,Population Normal (%),[2],100%
same,Population Pyknosed Nuclei (%),[2],18.72% and 17.07%
same,Population Tubulin-Different-Phenotype (%),[2],13.19% and 23.53%
same,Total Cell Count,[2],203 and 205
same,Population Apoptotic (%),[3],15.79% and 12%
same,Population Fragmented Nuclei (%),[3],7.37% and 6.28%
same,Population Healthy Nuclei (%),[3],75.12% and 82.51%
same,Population Hoechst High Intensity Objects (%),[3],0%
same,Population Membrane Permeable-Phenotype (%),[3],4.91% and 2.72%
same,Population Mitochondria Different-Phenotype (%),[3],6.75% and 7.61%
same,Population Mitotic Cells (%),[3],84.21% and 88%
same,Population Normal (%),[3],100%
same,Population Pyknosed Nuclei (%),[3],17.51% and 11.21%
same,Population Tubulin-Different-Phenotype (%),[3],11.04% and 17.93%
same,Total Cell Count,[3],217 and 223
same,Population Apoptotic (%),[4],17.65% and 35.71%
same,Population Fragmented Nuclei (%),[4],10.5% and 7.62%
same,Population Healthy Nuclei (%),[4],73.97% and 79.82%
same,Population Hoechst High Intensity Objects (%),[4],0%
same,Population Membrane Permeable-Phenotype (%),[4],3.7% and 3.37%
same,Population Mitochondria Different-Phenotype (%),[4],3.09% and 6.74%
same,Population Mitotic Cells (%),[4],82.35% and 64.29%
same,Population Normal (%),[4],100%
same,Population Pyknosed Nuclei (%),[4],15.53% and 12.56%
same,Population Tubulin-Different-Phenotype (%),[4],16.05% and 25.84%
same,Total Cell Count,[4],219 and 223
same,Population Apoptotic (%),[5],57.14% and 58.33%
same,Population Fragmented Nuclei (%),[5],12.6% and 5.91%
same,Population Healthy Nuclei (%),[5],82.06% and 88.64%
same,Population Hoechst High Intensity Objects (%),[5],0%
same,Population Membrane Permeable-Phenotype (%),[5],2.33% and 4.1%
same,Population Mitotic Cells (%),[5],42.86% and 41.67%
same,Population Normal (%),[5],100%
same,Population Pyknosed Nuclei (%),[5],5.34% and 5.45%
same,Population Tubulin-Different-Phenotype (%),[5],4.19% and 11.79%
same,Total Cell Count,[5],262 and 220
same,Population Apoptotic (%),[6],35.71% and 45%
same,Population Fragmented Nuclei (%),[6],10.74% and 6.5%
same,Population Healthy Nuclei (%),[6],84.07% and 85.37%
same,Population Hoechst High Intensity Objects (%),[6],0%
same,Population Membrane Permeable-Phenotype (%),[6],1.32% and 4.76%
same,Population Mitochondria Different-Phenotype (%),[6],6.61% and 0.48%
same,Population Mitotic Cells (%),[6],64.29% and 55%
same,Population Normal (%),[6],100%
same,Population Pyknosed Nuclei (%),[6],5.19% and 8.13%
same,Total Cell Count,[6],270 and 246
CCC(=O)N1CCN(c2ccc(-n3c(=O)ccc4cnc5ccc(-c6cnc7ccccc7c6)cc5c43)cc2C(F)(F)F)CC1 [TORIN1],Population Healthy Nuclei (%),[2],60% and 44%
same,Population Membrane Permeable-Phenotype (%),[2],1%
same,Population Mitochondria Different-Phenotype (%),[2],5% and 0%
same,Population Mitotic Cells (%),[2],72% and 65%
same,Population Normal (%),[2],94% and 90%
same,Population Tubulin-Different-Phenotype (%),[2],62% and 64%
same,Total Cell Count,[2],155 and 131
same,Population Healthy Nuclei (%),[4],57%
same,Population Membrane Permeable-Phenotype (%),[4],0%
same,Population Mitochondria Different-Phenotype (%),[4],10% and 5%
same,Population Mitotic Cells (%),[4],66% and 56%
same,Population Normal (%),[4],96% and 93%
same,Population Tubulin-Different-Phenotype (%),[4],62% and 59%
same,Total Cell Count,[4],137 and 128
same,Population Apoptotic (%),[6],80%
same,Population Healthy Nuclei (%),[6],72% and 62%
same,Population Membrane Permeable-Phenotype (%),[6],0% and 8%
same,Population Mitotic Cells (%),[6],20% and 46%
same,Population Normal (%),[6],96% and 95%
same,Population Pyknosed Nuclei (%),[6],10%
same,Population Tubulin-Different-Phenotype (%),[6],67% and 61%
same,Total Cell Count,[6],127 and 136
